# Publication PMC4102602 (European journal of oral sciences, 2013)
# Where two headings read alike, the source gives them in different places.
# What was measured:
# [1] = test system: MG63 human osteoblast-like cells; format: cell-based; details: over the range of surface concentrations shown for P3 in Fig. 3; mean ± S.E; N = at least 6
# Outline: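 MG63 cells grown in MEM plus NEAA with heat-inactivated 10% FBS. 96-well non-tissue-culture polystyrene plates were coated with peptide, washed, aftercoated with BSA and washed; uncoated plates served as control. Cells were seeded at 30,000/well in serum-free medium for 2 h at 37°C, washed three times with PBS, and counted by hexosaminidase activity as percent of control. Adsorbed peptide was quantified by micro BCA at 562 nm.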
# [2] = test system: MC3T3-E1 osteoblast-like cells; format: cell-based, mouse; details: for level of MC3T3 cell attachment / enhancement in the level of MC3T3 osteoprogenitor cell attachment / EC50: Fig. 2; for enhancement in the level of MC3T3 osteoprogenitor cell attachment: coating concentration as low as 1 μM; for EC50: read-out: half-maximal effect on MC3T3 cell attachment, peptide solution phase (coating) concentration, 30,000 cells/well, serum-free, 2 h, 37°C; for maximal increase of MC3T3 cell attachment: solution phase concentrations as high as 50 – 200 μM, control = uncoated wells
# Outline: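 Non-tissue-culture 96-well polystyrene was coated overnight with peptide solutions, washed, aftercoated with BSA and washed again; uncoated wells served as control. MC3T3-E1 cells were grown in MEM-α with 5% FBS and 5% NCS, then plated at 30,000 cells/well in serum-free medium for 2 h at 37°C. After three PBS washes, attachment was quantified by hexosaminidase activity as % of control. Mean ± SEM, ≥3 independent cultures.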
# [3] = test system: MC3T3 cells (RGD-binding integrin receptors); format: cell-based, mouse; details: for cell attachment activity remaining after preincubating cells with RGD: mean ± S.E, N = 5-6; for residual MC3T3 cell attachment activity after preincubating cells with RGD: 30 min preincubation, 25 μM peptide coating concentration, Fig. 4A
# Outline: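 MC3T3 cells were preincubated in tubes for 30 min with RGD tripeptide (up to 500 μM) in serum-free medium with 0.1% BSA. FBS was then added to 10% v/v, and cells were pelleted (600 × g, 5 min) and washed twice. Cells were plated at 30,000/well on BSA-aftercoated polystyrene wells coated with 25 μM peptide for 2 h at 37°C. Attachment was read by hexosaminidase activity, as % of no-RGD control.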
# [4] = test system: MC3T3-E1 osteoblast-like cells; details: osteogenic cell attachment; cited from earlier work
substance,measurement,setting,value
hBSP peptide 279-293 [DB3],maximal percentage increase in the attachment of MG63 cells,[1],228 ± 14%
hBSP peptide 278-292 [DB4],level of MC3T3 cell attachment,[2]; 1 μM coating solution,380 % of control
same,level of MC3T3 cell attachment,"[2]; 10 μM coating solution, % of control",540%
same,level of MC3T3 cell attachment,"[2]; 50 μM coating solution, % of control",590%
same,level of MC3T3 cell attachment,"[2]; 100 μM coating solution, % of control",670%
same,level of MC3T3 cell attachment,"[2]; 200 μM coating solution, % of control",710%
same,enhancement in the level of MC3T3 osteoprogenitor cell attachment,[2],several-fold
same,EC50,[2],~1000 nM
same,maximal percentage increase in the attachment of MG63 cells,[1],731 ± 100%
same,cell attachment activity remaining after preincubating cells with RGD,"[3]; 1 μM RGD, MC3T3 cells",28 ± 10%
same,cell attachment activity remaining after preincubating cells with RGD,"[3]; 500 μM RGD, MC3T3 cells",14 ± 9%
hBSP peptide 281-293 [DB1],maximal increase of MC3T3 cell attachment,[2],150-300 % of control
same,maximal percentage increase in the attachment of MG63 cells,[1],371 ± 21%
same,residual MC3T3 cell attachment activity after preincubating cells with RGD,[3]; 500 μM RGD,10-20 % of control
hBSP peptide 278-293 [P3],enhancement in the level of MC3T3 osteoprogenitor cell attachment,[2],several-fold
same,EC50,[2],~1000 nM
same,residual MC3T3 cell attachment activity after preincubating cells with RGD,[3]; 500 μM RGD,10-20 % of control
same,attachment potency greater than that of peptide P2 (281-290),[4],1-2 orders of magnitude
hBSP peptide 278-290 [DB2],maximal percentage increase in the attachment of MG63 cells,[1],422 ± 41%
same,residual MC3T3 cell attachment activity after preincubating cells with RGD,[3]; 500 μM RGD,10-20 % of control
"arg-gly-asp [RGD, reference compound]",block of the attachment of cells to the hBSP peptides,"[3]; soluble RGD, MC3T3 cells",80-90%
BSP peptide 278-302 [P4],attachment potency greater than that of peptide P2 (281-290),[4],1-2 orders of magnitude
hBSP peptide 279-292 [DB5],maximal increase of MC3T3 cell attachment,[2],150-300 % of control
